Only some compounds are listed: those with a hit (about 3.7% of all), similar ones and a draw of the others.
KCNQ1 pot: potentiators or activators of KCNQ1 channel, primary screen, cell-based, thallium flux, high-throughput | Potassium voltage-gated channel subfamily KQT member 1 (Homo sapiens), P51787 | CHO-K1 KCNQ1, thallium flux FluxOR fluorescence; active compounds read high | B-score at 10 µM | 310,000 tested, 0.35% active;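 active means fluorescence ratio B-score, a plate-corrected score, at least three library SD, with initial intensity B-score within 5 SD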
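Doses: Single concentration per compound, DMSO matched to controls | Test system: KCNQ1-transfected CHO-K1 cells | Timing: 90 min dye loading and 20 min compound exposure, both at room temperature | Measured by: Kinetic FluxOR thallium fluorescence, 10-s 1-Hz baseline, 110-s post-stimulus read | Medium: Assay buffer with matched DMSO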
KCNK9 inh: KCNK9 potassium channel inhibitors, primary screen, HEK293 cells, thallium flux; B-score at 10 µM; FluxOR thallium flux fluorescence; active compounds read low; AID 488922, 2010; Potassium channel subfamily K member 9 (Homo sapiens), Q9NPC2; 310,000 tested, 1.2% active;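 active means ratio B-score over 3 SD below the library mean, with starting fluorescence within 5 SD of its mean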;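 further: negative B-score means less thallium flux so channel inhibition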
Target sequence (Q9NPC2 whole entry, looked up): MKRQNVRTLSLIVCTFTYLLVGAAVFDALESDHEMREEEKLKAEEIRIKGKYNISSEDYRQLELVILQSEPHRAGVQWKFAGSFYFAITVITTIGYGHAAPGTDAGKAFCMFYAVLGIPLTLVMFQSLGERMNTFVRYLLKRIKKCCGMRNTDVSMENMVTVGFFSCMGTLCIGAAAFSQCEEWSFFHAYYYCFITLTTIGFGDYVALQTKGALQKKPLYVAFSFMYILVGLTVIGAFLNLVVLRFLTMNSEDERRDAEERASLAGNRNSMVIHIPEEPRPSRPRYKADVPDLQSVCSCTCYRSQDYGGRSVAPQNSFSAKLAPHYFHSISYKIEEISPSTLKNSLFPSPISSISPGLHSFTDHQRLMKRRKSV
KCNK3 block: human KCNK3 channel inhibitors, primary screen, CHO cells, FluxOR thallium flux, B-score | 340,000 tested, 0.84% active | Potassium channel subfamily K member 3 (Homo sapiens), O14649 | B-score at 10 µM | FluxOR fluorescence; active compounds read low;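 active means B-score under library mean minus 4 SD, starting fluorescence ratio at most library mean plus 5 SD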;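 further: more negative B-score means stronger inhibition of thallium flux through KCNK3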
hERG rescue: hERG rescue from dofetilide block, primary screen, cell-based, CHO-hERG, FluxOR thallium flux, dofetilide IC70 | 310,000 tested, 0.51% active | activation (rescue from dofetilide block), less the hit threshold, % at 10 µM | dofetilide IC70 present | Voltage-gated inwardly rectifying potassium channel KCNH2 (Homo sapiens), Q12809;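 active means activation above the mean of controls blocked by dofetilide plus 5 SD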;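 further: thallium influx through hERG after potassium depolarization seen as dye fluorescence rise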
KCNQ1 block: inhibitors of human KCNQ1 channel, primary screen, cell-based, thallium flux, high-throughput. Potassium voltage-gated channel subfamily KQT member 1 (Homo sapiens), P51787. CHO-K1 KCNQ1, FluxOR thallium flux fluorescence; active compounds read high. B-score at 10 µM. 310,000 tested, 1.3% active;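 active means compounds whose thallium flux B-score, printed positive for inhibition, exceeds three library SD while starting fluorescence stays within three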;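 further: channel opened by potassium depolarization with thallium stimulus after 20 min compound exposure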
Kir21 block: inhibitors of mouse Kir2.1 inward-rectifier potassium channel. Inward rectifier potassium channel 2 (Mus musculus), P35561. HEK293-Kir2.1, FluxOR thallium flux fluorescence; active compounds read low. B-score at 10 µM. 310,000 tested, 0.85% active;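 active means fluorescence ratio B-score at or below minus 3 SD of library scores, with starting-brightness B-score within 2 SD, cut at about -4.2 in these data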;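 further: channel flux triggered by added potassium and thallium sulfate stimulus; B-score of peak minus minimum fluorescence over baseline after thallium stimulus; more negative B-score means stronger Kir2.1 block with less thallium influx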
KCNQ1 inh valid: KCNQ1 potassium channel inhibitors, confirmation, cell-based, Tl flux, duplicate; inhibition, % at 10 µM; 1,600 tested, 93% active; shares compounds with KCNQ1 block; KCNQ1 cell line, FluxOR thallium flux fluorescence;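 active means primary screen active, with duplicate mean exceeding buffer control mean plus 3 SD of buffer wells, cut at about 28% in these data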;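 further: 0% = buffer control ratio and 100% = XE991 inhibitor control ratio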
CHO Tl flux: thallium flux effects in parental CHO cells, counter-screen for KCNQ1 inhibitor project, cell-based, Tl flux; shares compounds with KCNQ1 block; parental CHO-K1, FluxOR thallium flux fluorescence ratio; active compounds read low; zero means no signal rise above baseline; fluorescence ratio (Tl flux) at 10 µM; 1,600 tested, 21% active;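 active means mean of duplicate thallium-flux fluorescence ratios in parental host cells more than 5 SD below the buffer control mean, cut at about 0.38 in these data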;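 further: ratio is peak minus minimum fluorescence divided by baseline fluorescence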
KCNQ1 APC inh: KCNQ1 channel inhibitors, confirmation, orthogonal assay, cell-based, automated electrophysiology; AID 624120, 2012; 490 tested, 20% active; KCNQ1-CHO cells, automated patch clamp current; shares compounds with KCNQ1 block; calls only at 10 µM;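 active means KCNQ1 current drop exceeding 3 SD of negative control wells, seen in both duplicate runs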;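 further: steady state current during a 2 s step from -80 to +40 mV; negative values mean current inhibition and positive values mean potentiation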
KCNQ2 inh: KCNQ2 channel inhibition, selectivity assay for KCNQ1 inhibitor project, cell-based; KCNQ2 cells, FluxOR thallium flux fluorescence; 1,600 tested, 71% active; shares compounds with KCNQ1 block; inhibition, % at 10 µM;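 active means mean percent inhibition of the KCNQ2 thallium signal more than 5 SD above the buffer-only control wells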;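 further: KCNQ2 expressed in CHO cells; 0% = buffer control wells and 100% = XE-991 inhibitor control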
KCNQ1 KCNE1 spec: KCNQ1/KCNE1 channel inhibition, selectivity assay for KCNQ1 inhibitor project, CHO-K1 cells, thallium flux, FluxOR. shares compounds with KCNQ1 block. FluxOR thallium flux fluorescence. inhibition, % at 10 µM. 1,600 tested, 77% active;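 active means mean percent inhibition of duplicate wells above the buffer-only control mean plus 3 SD of those controls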;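 further: 0% = buffer only wells and 100% = XE-991 inhibitor control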
Active calls of the source: *; i = inactive; · = no result shown; + = active, no number.

SMILES	KCNQ1 pot	KCNK9 inh	KCNK3 block	hERG rescue	KCNQ1 block	Kir21 block	KCNQ1 inh valid	CHO Tl flux	KCNQ2 inh	KCNQ1 KCNE1 spec	others
CCOc1ccc(NC(C)c2cc(Cl)ccc2O)cc1 (stereo not drawn)	i	i	i	-4.6	i	0.66	·	·	·	·
CN(C)CCNC(=O)c1ccc(Sc2ccc(Br)cc2)c([N+](=O)[O-])c1	i	i	i	-20.0	15*	-1.66	0.0	0.495	i	i
Cc1cc2nc3c(=O)[nH]c(=S)[nH]c3nc2cc1NC(=O)C(F)(F)F	i	-7.24*	i	-19.8	11*	-8.6	65.5*	0.326*	i	151.0%*
Cc1ccccc1OCC(=O)Nc1ccccc1C(=O)NC1CC1	i	i	i	-22.2	10*	0.81	92.0*	0.499	123.0%*	128.5%*	KCNQ1 APC inh=i
O=C(NC1CCCCC1)C(c1ccco1)N(Cc1ccco1)C(=O)c1ccco1 (stereo not drawn)	i	i	i	-7.1	7*	1.58	96.0*	0.41	70.3%*	112.5%*	KCNQ1 APC inh=+
COc1ccc2oc(C(=O)N3CCN(c4ncccn4)CC3)c(C)c2c1	i	i	i	-12.2	i	0.24	·	·	·	·
CN(CC(=O)Nc1ccc(F)cc1)C(=O)COC(=O)/C=C/c1ccc(OC(F)F)cc1	i	i	i	-7.4	i	-0.19	·	·	·	·
Cc1cccc(Nc2nc(-c3ccncc3)cs2)c1	i	i	i	-8.6	i	0.95	·	·	·	·
Cc1nc2nc(-c3cccs3)cn2nc1C	i	i	i	-26.9	7*	-4.01	104.0*	0.338*	i	i
COC(=O)c1ccccc1N/C=C1\CCc2c(c(C)nn2-c2ccccn2)C1=O	i	i	i	-14.7	6*	2.26	95.5*	0.506	96.7%*	141.0%*	KCNQ1 APC inh=i
COC(=O)C1C/C(=N/NS(=O)(=O)c2ccc(C)cc2)CS1 (stereo not drawn)	i	i	i	-5.1	i	0.48	·	·	·	·
Cc1ccc(-n2cc(-c3ccccc3)c3c(N4CCOCC4)ncnc32)cc1	i	i	i	-12.2	12*	1.09	94.5*	0.423	106.7%*	134.0%*	KCNQ1 APC inh=i
O=C(N/N=C/c1ccncc1)c1ccccc1[N+](=O)[O-]	i	i	i	-2.8	i	2.88	·	·	·	·
Cn1cc(CNCc2ccc(OC(F)(F)F)cc2)c(-c2ccc3c(c2)OCCO3)n1	i	i	i	-20.0	10*	0.14	124.0*	0.493	111.7%*	60.0%*	KCNQ1 APC inh=i
CC1Cc2ccccc2N1S(=O)(=O)c1cccc(C(=O)NCc2ccccn2)c1 (stereo not drawn)	·	·	i	·	·	·	·	·	·	·
COc1cc(S(=O)(=O)NC(C)C)ccc1Cl	i	i	i	-6.0	i	-0.01	·	·	·	·
Cc1cc(N2CCN(C)CC2)ccc1NC(=O)c1cccc(S(=O)(=O)N2CCc3ccccc3C2)c1	i	i	i	-8.1	7*	-1.06	0.0	0.553	66.0%*	i
O=C(O)CCCC(=O)N1CC(=O)Nc2ccccc21	i	i	i	0.5	i	0.13	·	·	·	·
CCN(CC)c1ccc(O)c(C=Nc2ccc(C)c(C)c2)c1	i	i	i	-9.1	11*	0.54	150.0*	0.436	110.0%*	165.5%*	KCNQ1 APC inh=i
Cc1ccc(C(=O)COC(=O)C(C)N2C(=O)C3C4CCC(C4)C3C2=O)cc1C (stereo not drawn)	i	i	i	-19.5	i	-1.38	·	·	·	·
Cc1ccc(NC(=O)C2CCN(S(=O)(=O)c3ccc4c(c3)NC(=O)C(C)S4)CC2)cc1C (stereo not drawn)	i	i	i	-9.6	8*	0.66	138.5*	0.48	117.0%*	128.5%*	KCNQ1 APC inh=i
COc1ccc(CC(=O)Nc2ccc(S(=O)(=O)N3CCCCC3)cc2)cc1OC	i	i	i	-14.8	i	0.69	·	·	·	·
CC(=O)Nc1ccc(NC(=O)C(C)Oc2ccc(Cl)cc2Cl)cc1 (stereo not drawn)	i	i	i	-7.0	i	-1.08	·	·	·	·
COc1ccc(NC(=S)N(CCc2c(C)[nH]c3ccccc23)Cc2ccco2)cc1	i	i	i	-4.3	i	-1.44	·	·	·	·
COc1cccc(NC(=O)Nc2ccc(C)c(Cl)c2)c1	i	i	i	-8.6	6*	0.12	76.5*	0.522	i	i
COc1ccc(C(=O)COC(=O)C(CC(C)C)N2C(=O)c3ccccc3C2=O)cc1 (stereo not drawn)	i	i	i	-13.3	i	-1.98	·	·	·	·
CC1CCc2c(sc(NC(=O)c3ccco3)c2C(=O)O)C1 (stereo not drawn)	i	i	i	-4.9	i	0.07	·	·	·	·
CC(C)(C)c1cc(N)n2nc(C(C)(C)C)cc2n1	i	i	i	-4.2	11*	0.94	96.5*	0.458	i	122.5%*	KCNQ1 APC inh=+
COc1ccc(-c2csc3ncnc(N4CCN(c5cccc(C)c5C)CC4)c23)cc1	i	i	i	-14.5	7*	-0.67	93.5*	0.434	68.3%*	148.5%*	KCNQ1 APC inh=i
C=CCc1cc(Cl)ccc1OCCN(C)C	i	i	i	-10.9	i	-0.08	·	·	·	·
